These results are taken from publication PMC11339345 (International Journal of Nanomedicine, 2024).

Series [1] in a line: Pharmacokinetics of DTX in mice after oral administration. To be noted: male, Kunming, mouse, plasma (systemic circulation), 20 mg/kg, oral 20 mg/kg DTX. The class given is in vivo. In outline:
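Male SPF Kunming mice (22–24 g) were randomised by weight and given a single oral dose of 20 mg/kg. Free drug was prepared as a sonicated water dispersion and the nanoparticle powder was vortexed in water. Five mice were sampled per time point (0.125–12 h) under Zoletil anaesthesia. Portal and systemic heparin plasma were collected, and liver and lung were rinsed, weighed and homogenised in water. Samples were acetonitrile-precipitated and assayed by LC-MS/MS, with parameters from non-compartmental analysis.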

The conditions of series [2]: cited from earlier work.
The conditions of series [3]: two hours of incubation in an alkaline solution (0.005 N NaOH, pH roughly 11.7) ref 39; cited from earlier work.

In the case of `CC(=O)O[C@@]12CO[C@@H]1C[C@H](O)[C@@]1(C)C(=O)[C@H](O)C3=C(C)[C@@H](OC(=O)[C@H](O)[C@@H](NC(=O)OC(C)(C)C)c4ccccc4)C[C@@](O)([C@@H](OC(=O)c4ccccc4)[C@H]21)C3(C)C` [DTX, Docetaxel], in series [1], the Tmax was 30 min. Besides, the Oral bioavailability in series [2] was 7.39%. Moreover, the Degradation entry in series [3] was “about 25%”.
